The values that follow come from ChEMBL document CHEMBL3352666, “Human Toll-like receptor 8-selective agonistic activities in 1-alkyl-1H-benzimidazol-2-amines” (J Med Chem, 2014).

Common to all, as to type: cell-based
Assay [1] deals with Toll-like receptor 5 (Homo sapiens) (UniProt O60602). Briefly: Agonist activity at human TLR5 stably expressed in HEK293 cells co-expressing secreted alkaline phosphatase assessed as NF-kappaB induction by liquid handler-assisted reporter gene assay. The essentials:
(§1)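 HEK293 reporter cells stably co-transfected with the respective human TLR or NOD receptor plus NF-κB/AP-1-driven secreted alkaline phosphatase, kept in selection medium. About 10^5 cells/ml were incubated with graded concentrations of test compound in 384-well format. Supernatant sAP was read colorimetrically at 620 nm with an alkaline phosphatase-specific chromogen in detection medium.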

In assay [2] the target is T1, Nucleotide-binding oligomerization domain-containing protein 2 (Homo sapiens, UniProt Q9HC29). Briefly: Agonist activity at human NOD2 stably expressed in HEK293 cells co-expressing secreted alkaline phosphatase assessed as NF-kappaB induction by liquid handler-assisted reporter gene assay. In a few lines: as §1
T1 sequence (Q9HC29 whole entry, the tested form may be a part): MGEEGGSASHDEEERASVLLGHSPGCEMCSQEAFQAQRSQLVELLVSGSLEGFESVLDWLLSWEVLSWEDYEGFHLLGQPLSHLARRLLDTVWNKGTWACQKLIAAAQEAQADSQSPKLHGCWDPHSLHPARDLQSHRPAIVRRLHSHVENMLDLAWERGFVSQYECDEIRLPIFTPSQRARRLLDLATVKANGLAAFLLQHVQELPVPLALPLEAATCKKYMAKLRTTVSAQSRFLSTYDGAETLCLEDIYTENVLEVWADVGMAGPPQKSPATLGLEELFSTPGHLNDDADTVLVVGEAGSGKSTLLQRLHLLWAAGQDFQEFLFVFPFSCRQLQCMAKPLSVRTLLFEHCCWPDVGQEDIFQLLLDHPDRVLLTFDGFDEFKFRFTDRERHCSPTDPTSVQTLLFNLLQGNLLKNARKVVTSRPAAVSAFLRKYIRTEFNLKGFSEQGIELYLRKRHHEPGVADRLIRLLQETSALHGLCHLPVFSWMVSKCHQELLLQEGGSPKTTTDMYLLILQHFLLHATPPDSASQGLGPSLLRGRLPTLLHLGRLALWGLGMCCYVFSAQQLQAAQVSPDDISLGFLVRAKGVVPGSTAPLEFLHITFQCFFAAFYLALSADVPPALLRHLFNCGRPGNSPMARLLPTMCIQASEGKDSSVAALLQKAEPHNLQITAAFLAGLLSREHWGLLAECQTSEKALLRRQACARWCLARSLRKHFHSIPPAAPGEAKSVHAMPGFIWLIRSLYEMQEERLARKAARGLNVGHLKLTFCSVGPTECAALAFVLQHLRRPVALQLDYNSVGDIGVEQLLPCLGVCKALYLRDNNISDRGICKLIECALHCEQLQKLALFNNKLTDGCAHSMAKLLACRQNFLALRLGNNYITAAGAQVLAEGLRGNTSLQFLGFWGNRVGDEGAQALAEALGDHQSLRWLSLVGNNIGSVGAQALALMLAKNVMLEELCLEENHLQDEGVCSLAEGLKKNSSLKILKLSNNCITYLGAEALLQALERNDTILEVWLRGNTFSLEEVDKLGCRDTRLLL
For orientation: In a reporter assay the amount or activity of a reporter protein is the signal.

In assay [3] the target is T2, Toll-like receptor 7 (Homo sapiens) (UniProt Q9NYK1).
T2 sequence (whole entry): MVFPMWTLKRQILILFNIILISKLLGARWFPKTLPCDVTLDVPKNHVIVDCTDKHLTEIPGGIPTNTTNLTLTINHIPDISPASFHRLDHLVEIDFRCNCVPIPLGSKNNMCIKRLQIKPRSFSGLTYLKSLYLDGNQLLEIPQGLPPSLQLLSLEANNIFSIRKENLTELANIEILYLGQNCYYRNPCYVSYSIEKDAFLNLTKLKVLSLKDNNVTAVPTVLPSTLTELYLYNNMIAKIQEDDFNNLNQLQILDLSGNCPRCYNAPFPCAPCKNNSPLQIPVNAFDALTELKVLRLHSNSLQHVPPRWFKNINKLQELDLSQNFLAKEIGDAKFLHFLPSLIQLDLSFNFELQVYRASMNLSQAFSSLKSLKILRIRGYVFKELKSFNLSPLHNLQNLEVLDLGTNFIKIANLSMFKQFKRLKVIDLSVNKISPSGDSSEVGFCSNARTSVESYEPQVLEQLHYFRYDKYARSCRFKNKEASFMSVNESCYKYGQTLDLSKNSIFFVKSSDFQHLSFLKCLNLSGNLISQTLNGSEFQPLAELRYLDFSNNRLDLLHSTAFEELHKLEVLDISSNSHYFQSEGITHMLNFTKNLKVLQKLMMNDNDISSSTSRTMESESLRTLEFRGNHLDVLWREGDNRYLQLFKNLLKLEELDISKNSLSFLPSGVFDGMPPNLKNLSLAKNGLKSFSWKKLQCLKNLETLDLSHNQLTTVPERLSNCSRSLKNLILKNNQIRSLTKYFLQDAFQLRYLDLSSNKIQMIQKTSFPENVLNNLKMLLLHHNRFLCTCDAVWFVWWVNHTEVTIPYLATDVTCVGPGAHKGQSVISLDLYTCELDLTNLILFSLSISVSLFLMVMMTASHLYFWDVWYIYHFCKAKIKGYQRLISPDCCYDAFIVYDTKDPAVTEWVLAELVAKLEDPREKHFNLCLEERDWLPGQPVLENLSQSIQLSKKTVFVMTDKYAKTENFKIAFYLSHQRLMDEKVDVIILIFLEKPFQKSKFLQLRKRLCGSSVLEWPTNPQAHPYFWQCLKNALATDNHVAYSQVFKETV
Briefly: Agonist activity at human TLR7 stably expressed in HEK293 cells co-expressing secreted alkaline phosphatase assessed as NF-kappaB induction by liquid handler-assisted reporter gene assay. The essentials: as §1

Assay [4] deals with T3, Toll-like receptor 8 (Homo sapiens, UniProt Q9NR97).
T3 sequence (Q9NR97 whole entry): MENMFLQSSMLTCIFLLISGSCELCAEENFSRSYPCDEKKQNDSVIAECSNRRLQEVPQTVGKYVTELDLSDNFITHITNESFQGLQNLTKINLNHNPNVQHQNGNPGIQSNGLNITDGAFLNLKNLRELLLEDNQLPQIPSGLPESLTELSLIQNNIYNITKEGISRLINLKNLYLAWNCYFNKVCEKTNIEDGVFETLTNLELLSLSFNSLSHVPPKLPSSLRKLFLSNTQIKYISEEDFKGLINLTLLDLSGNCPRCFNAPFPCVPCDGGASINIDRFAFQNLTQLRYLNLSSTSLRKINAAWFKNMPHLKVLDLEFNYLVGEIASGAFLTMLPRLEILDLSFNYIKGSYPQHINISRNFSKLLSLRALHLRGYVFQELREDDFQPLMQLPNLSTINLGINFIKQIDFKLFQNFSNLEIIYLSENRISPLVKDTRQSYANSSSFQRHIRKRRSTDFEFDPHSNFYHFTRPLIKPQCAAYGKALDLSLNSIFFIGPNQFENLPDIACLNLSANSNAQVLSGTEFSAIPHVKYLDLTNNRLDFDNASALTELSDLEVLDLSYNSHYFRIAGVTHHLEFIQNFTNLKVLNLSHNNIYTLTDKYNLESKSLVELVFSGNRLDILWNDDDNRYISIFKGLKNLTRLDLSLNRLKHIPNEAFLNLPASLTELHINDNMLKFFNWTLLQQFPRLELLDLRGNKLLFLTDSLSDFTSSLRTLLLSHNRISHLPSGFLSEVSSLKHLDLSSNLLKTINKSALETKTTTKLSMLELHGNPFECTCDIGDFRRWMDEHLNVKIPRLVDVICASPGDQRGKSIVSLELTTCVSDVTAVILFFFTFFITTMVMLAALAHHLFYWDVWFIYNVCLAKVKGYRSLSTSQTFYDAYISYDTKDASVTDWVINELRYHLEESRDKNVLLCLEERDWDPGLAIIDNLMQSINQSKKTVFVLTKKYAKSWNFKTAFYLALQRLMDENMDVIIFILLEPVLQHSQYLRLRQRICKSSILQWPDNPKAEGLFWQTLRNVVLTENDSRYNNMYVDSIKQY
Description: Agonist activity at human TLR8 stably expressed in HEK293 cells co-expressing secreted alkaline phosphatase assessed as NF-kappaB induction by liquid handler-assisted reporter gene assay. In a few lines:
as §1

Assay [5] concerns the target T1, Nucleotide-binding oligomerization domain-containing protein 2. Briefly: Antagonist activity at human NOD2 stably expressed in HEK293 cells co-expressing secreted alkaline phosphatase assessed as NF-kappaB induction by liquid handler-assisted reporter gene assay.

One may read the IC50 as the concentration that inhibits the measured activity by half.

Active and inactive are the calls of the source. The calls are words filed in the database; no cut-off is given here.

Toll-like receptor 5 (Homo sapiens), sequence (O60602 whole entry): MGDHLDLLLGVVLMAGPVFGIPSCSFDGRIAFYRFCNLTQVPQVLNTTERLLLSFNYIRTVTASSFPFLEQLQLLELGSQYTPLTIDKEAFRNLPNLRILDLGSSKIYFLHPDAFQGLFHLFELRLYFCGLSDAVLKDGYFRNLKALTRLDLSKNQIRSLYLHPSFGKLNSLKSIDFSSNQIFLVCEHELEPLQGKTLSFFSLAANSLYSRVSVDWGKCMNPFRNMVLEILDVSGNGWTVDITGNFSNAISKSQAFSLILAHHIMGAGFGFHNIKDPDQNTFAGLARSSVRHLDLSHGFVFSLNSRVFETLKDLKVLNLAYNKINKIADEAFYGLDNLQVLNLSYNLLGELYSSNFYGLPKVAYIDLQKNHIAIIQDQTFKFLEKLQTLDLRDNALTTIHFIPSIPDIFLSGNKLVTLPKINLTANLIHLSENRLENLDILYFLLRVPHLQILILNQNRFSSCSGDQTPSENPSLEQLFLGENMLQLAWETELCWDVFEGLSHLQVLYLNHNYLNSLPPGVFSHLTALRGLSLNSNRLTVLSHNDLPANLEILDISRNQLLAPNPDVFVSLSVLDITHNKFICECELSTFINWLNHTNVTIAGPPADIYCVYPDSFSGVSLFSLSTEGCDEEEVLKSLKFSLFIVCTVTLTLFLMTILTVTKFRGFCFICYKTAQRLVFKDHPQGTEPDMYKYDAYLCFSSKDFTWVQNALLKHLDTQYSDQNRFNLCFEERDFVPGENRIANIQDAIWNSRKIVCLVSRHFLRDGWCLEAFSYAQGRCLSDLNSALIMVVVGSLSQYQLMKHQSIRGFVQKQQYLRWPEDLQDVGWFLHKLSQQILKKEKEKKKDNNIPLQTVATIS

With `CCCCCn1c(N)nc2c(C)cccc21`, the outcome in assay [1], in assay [2] and in assay [3] was inactive.

For `CCCCCn1c(NC(C)=O)nc2ccccc21`, the outcome in assay [1], in assay [2] and in assay [3] was inactive. The EC50 result in assay [4] is “Not Active”. Besides, the IC50 in assay [5] was more than 10 µM.

Regarding `CCCCCn1c(N)nc2cnccc21`, the result in assay [1], in assay [2] and in assay [3] was inactive. For the same compound, the EC50 entry in assay [4] is “Not Active”.

On to `CCCCCn1c(N)nc2c(Cc3ccccc3)cccc21`, for which the result in assay [1], in assay [2] and in assay [3] was inactive. In assay [4], the EC50 result is on record as “Not Active”. Also, in assay [5], the IC50 was more than 10 µM.

In the case of `NCc1cccc(Cn2c(N)nc3ccccc32)c1`, the outcome in assay [1], in assay [2] and in assay [3] was inactive. In addition, the EC50 result in assay [4] was “Not Active”.

As to `CCCCCn1c(N)nc2c(C(F)(F)F)cccc21`, the result in assay [1], in assay [2] and in assay [3] was inactive. The EC50 entry in assay [4] was “Not Active”.

In the case of `CCCCOC(=O)n1c(N)nc2ccccc21`, the result in assay [1], in assay [2] and in assay [3] was inactive. The EC50 entry in assay [4] was “Not Active”.

Consider `CCCCCn1c(N)nc2ccc3ccccc3c21`, for which the result in assay [1], in assay [2] and in assay [3] was inactive. Also, the EC50 result in assay [4] is listed as “Not Active”. In addition, in assay [5], the IC50 is more than 10 µM.

On to `CCCCCn1c(N)nc2c(OCc3ccccc3)cccc21`, for which the result in assay [1], in assay [2] and in assay [3] was inactive. In assay [4], the EC50 result is recorded as “Not Active”. Further, the IC50 in assay [5] is more than 10 µM.

Regarding `CCCCCn1c(N)nc2c(-c3ccccc3)cccc21`, the outcome in assay [1], in assay [2] and in assay [3] was inactive. The EC50 result in assay [4] is listed as “Not Active”. Moreover, in assay [5], the half-inhibitory concentration (IC50) was more than 10 µM.

Consider `CCCCCn1c(N)nc2c(F)cccc21`, for which the result in assay [1], in assay [2] and in assay [3] was inactive. In addition, the EC50 result in assay [4] is “Not Active”.

For `CCCCCn1c(N)nc2ncccc21`, the outcome in assay [1], in assay [2] and in assay [3] was inactive. Besides, in assay [4], the EC50 entry is given as “Not Active”.

Regarding `CCCCCn1c(N)nc2ccncc21`, the outcome in assay [1], in assay [2] and in assay [3] was inactive. In addition, the EC50 result in assay [4] was “Not Active”.

`CCCCCn1c(N)nc2cc3ccccc3cc21`: the outcome in assay [1], in assay [2] and in assay [3] was inactive. The EC50 entry in assay [4] is “Not Active”. Also, in assay [5], the IC50 was more than 10 µM.

As for `CCCCC1(O)C(N)=Nc2ccccc21` (centres undefined), the result in assay [1], in assay [2] and in assay [3] was inactive. The EC50 entry in assay [4] is “Not Active”.

On to `CCCCC1C(N)=Nc2ccccc21.Cl` (centres undefined), for which the outcome in assay [1], in assay [2] and in assay [3] was inactive. Further, the EC50 entry in assay [4] is recorded as “ND(Unstable)”.

On to `CCCCCn1c(N)nc2c(Cl)cccc21`, for which the result in assay [1], in assay [2] and in assay [3] was inactive. For the same compound, the EC50 entry in assay [4] is on record as “Not Active”.

For the compound `CCCCCn1c(N)nc2cccnc21`, the outcome in assay [1], in assay [2] and in assay [3] was inactive. In addition, the EC50 result in assay [4] is “Not Active”.

For `CCCCCn1c(N)nc2c([N+](=O)[O-])cccc21`, the result in assay [1], in assay [2] and in assay [3] was inactive. For the same compound, the EC50 result in assay [4] is given as “Not Active”.

As for `CCCCCn1c(N)nc2c(Br)cccc21`, the outcome in assay [1], in assay [2] and in assay [3] was inactive. Besides, the EC50 result in assay [4] is “Not Active”.

As for `Nc1nc2ccccc2n1Cc1ccccc1`, the result in assay [1], in assay [2] and in assay [3] was inactive. For the same compound, the EC50 entry in assay [4] is “Not Active”.
